Data: the RNAGym collection of RNA variant scans (doi:10.1002/anie.201605470)

B1: Osa-1-4 twister ribozyme (parent)
chain: CCGCCUAACACUGCCAAUGCCGGUCCCAAGCCCGGAUAAAAGUGGAGGGGGCGG

Variants of: B1
Experiment: self-cleavage, relative activity (ratio to wild type); higher = more cleavage; co-transcriptional
How it was run: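 For each read, cleavage status was taken from whether upstream sequence was present. The reads came from an Oryza sativa twister ribozyme of 54 nucleotides, whose DNA template was synthesised with 97 % wild-type base and 1 % of each other base at the 48 positions downstream of the cleavage site. The template was transcribed in vitro at 37 °C for 2 h with co-transcriptional self-cleavage, and the RNA was reverse-transcribed using a template-switching oligonucleotide, PCR-amplified and deep-sequenced. Relative activity is the fraction cleaved normalised to wild type.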
A17G G34U gave a self-cleavage of 0.57.
For A17G G34C, the self-cleavage was 0.41.
Work on A17G G34A yielded a self-cleavage of 0.73.
With G19C G48U the self-cleavage was 0.03.
For G19C G48C, the self-cleavage was 0.02.
G19C G48A showed a self-cleavage of 0.02.
A17U A41C gave a self-cleavage of 0.98.
For A17U A41G, the self-cleavage was 0.9.
A17U A41U showed a self-cleavage of 0.96.
G19A U12A showed a self-cleavage of 0.12.
G19A U12C showed a self-cleavage of 0.09.
With G19A U12G the self-cleavage was 0.13.
In the case of A17U A39C, the self-cleavage is reported as 0.98.
In the case of A17U A39G, the self-cleavage is reported as 1.03.
For A17U A39U, the self-cleavage was 1.03.
G19A G30C gave a self-cleavage of 0.07.
For G19A G30A, the self-cleavage was 0.05.
G19A G30U showed a self-cleavage of 0.06.
Variant G19A G34C has a self-cleavage of 0.25.
For G19A G34U, the self-cleavage was 0.39.
In the case of G19A G34A, the self-cleavage is reported as 0.61.
With A17G G42A the self-cleavage was 0.58.
In the case of A17G G42C, the self-cleavage is reported as 0.08.
A17G G42U showed a self-cleavage of 0.21.
With A17G C52G the self-cleavage was 0.9.
With A17G C52A the self-cleavage was 0.95.
In the case of A17G C52U, the self-cleavage is reported as 1.01.
Work on G19A G47U yielded a self-cleavage of 0.07.
For G19A G47A, the self-cleavage was 0.08.
G19A G47C gave a self-cleavage of 0.08.
In the case of A17U C25A, the self-cleavage is reported as 0.14.
In the case of A17U C25U, the self-cleavage is reported as 0.93.
A17U C25G gave a self-cleavage of 0.1.
For G19A U37A, the self-cleavage was 0.88.
G19A U37G showed a self-cleavage of 1.
For G19A U37C, the self-cleavage was 1.03.
G19A G51U gave a self-cleavage of 0.17.
G19A G51A gave a self-cleavage of 0.33.
Variant G19A G51C has a self-cleavage of 0.08.
A17G G49U showed a self-cleavage of 0.25.
A17G G49C gave a self-cleavage of 0.08.
A17G G49A showed a self-cleavage of 0.26.
A17G C32U showed a self-cleavage of 0.19.
A17G G22C showed a self-cleavage of 0.15.
In the case of A17G G22U, the self-cleavage is reported as 0.79.
In the case of A17G G22A, the self-cleavage is reported as 0.97.
With A17U G53C the self-cleavage was 0.12.
Variant A17U G53A has a self-cleavage of 0.95.
Work on A17U G53U yielded a self-cleavage of 0.41.
A17G G47A showed a self-cleavage of 0.46.
A17G G47C gave a self-cleavage of 0.17.
For A17G G47U, the self-cleavage was 0.43.
In the case of A17U G54A, the self-cleavage is reported as 0.99.
With A17U G54U the self-cleavage was 0.99.
A17U G54C showed a self-cleavage of 1.
For A17U G49U, the self-cleavage was 0.22.
In the case of A17U G49C, the self-cleavage is reported as 0.08.
Variant A17U G49A has a self-cleavage of 0.25.
With G19C G22A the self-cleavage was 0.06.
In the case of G19C G22U, the self-cleavage is reported as 0.03.
In the case of G19C G22C, the self-cleavage is reported as 0.03.
A17U A8C gave a self-cleavage of 0.11.
A17U A8U showed a self-cleavage of 0.42.
For A17U A8G, the self-cleavage was 0.62.
For A17U C21A, the self-cleavage was 0.83.
Work on A17U C21U yielded a self-cleavage of 1.05.
With A17U C21G the self-cleavage was 0.09.
A17G G35A showed a self-cleavage of 0.79.
For A17G G35C, the self-cleavage was 0.66.
A17G G35U showed a self-cleavage of 0.77.
For A17U A38C, the self-cleavage was 0.98.
In the case of A17U A38G, the self-cleavage is reported as 1.02.
A17U A38U showed a self-cleavage of 1.02.
For A17U A7C, the self-cleavage was 0.05.
A17U A7U showed a self-cleavage of 0.09.
For A17U A7G, the self-cleavage was 0.43.
A17G G13C gave a self-cleavage of 0.03.
In the case of A17G G13A, the self-cleavage is reported as 0.23.
In the case of A17G G13U, the self-cleavage is reported as 0.04.
Work on A17U U18A yielded a self-cleavage of 0.89.
Work on A17U U18C yielded a self-cleavage of 0.9.
A17U U18G gave a self-cleavage of 0.87.
Variant A17U G50U has a self-cleavage of 1.02.
Variant A17U G50C has a self-cleavage of 1.02.
For A17U G50A, the self-cleavage was 0.69.
A17U C26A gave a self-cleavage of 0.06.
A17U C26U showed a self-cleavage of 1.
With A17U C26G the self-cleavage was 0.09.
U18C U24A showed a self-cleavage of 0.21.
U18C U24G gave a self-cleavage of 0.02.
U18C U24C showed a self-cleavage of 0.24.
Variant A17G G23C has a self-cleavage of 0.08.
A17G G23U showed a self-cleavage of 0.08.
With A17G G23A the self-cleavage was 0.43.
A17G G44C gave a self-cleavage of 0.88.
Work on A17G G44A yielded a self-cleavage of 0.88.
A17G G44U gave a self-cleavage of 0.74.
A17G U37G gave a self-cleavage of 1.01.
In the case of A17G U37C, the self-cleavage is reported as 1.02.
A17G U37A showed a self-cleavage of 0.63.
A17U C33A showed a self-cleavage of 0.19.
Variant A17U C33U has a self-cleavage of 0.85.
Work on A17U C33G yielded a self-cleavage of 0.06.
For A17U G34A, the self-cleavage was 0.82.
In the case of A17U G34U, the self-cleavage is reported as 0.78.
A17U G34C gave a self-cleavage of 0.5.
Work on A17U G35A yielded a self-cleavage of 0.9.
A17U G35U showed a self-cleavage of 0.92.
A17U G35C gave a self-cleavage of 0.86.
G19A showed a self-cleavage of 0.99.
Work on G19C yielded a self-cleavage of 0.27.
For G19A G23C, the self-cleavage was 0.06.
Work on G19A G23U yielded a self-cleavage of 0.05.
In the case of G19A G23A, the self-cleavage is reported as 0.12.
In the case of G19A G54C, the self-cleavage is reported as 0.24.
G19A G54U showed a self-cleavage of 0.65.
With G19A G54A the self-cleavage was 0.31.
With A17U C11U the self-cleavage was 0.86.
With A17U C11A the self-cleavage was 0.7.
A17U C11G gave a self-cleavage of 0.48.
With A17U G45C the self-cleavage was 0.06.
A17U G45U gave a self-cleavage of 0.18.
A17U G45A gave a self-cleavage of 0.54.
A17U A29G showed a self-cleavage of 0.35.
Work on A17U A29C yielded a self-cleavage of 0.05.
With A17U A29U the self-cleavage was 0.19.
Work on A17U G42U yielded a self-cleavage of 0.56.
For A17U G42C, the self-cleavage was 0.29.
Variant A17U G42A has a self-cleavage of 0.17.
Variant A17U G44U has a self-cleavage of 0.94.
A17U G44A showed a self-cleavage of 1.
Variant A17U G44C has a self-cleavage of 0.98.
Work on G19A G22U yielded a self-cleavage of 0.12.
With G19A G22C the self-cleavage was 0.05.
G19A G22A showed a self-cleavage of 0.35.
Variant G19A G45U has a self-cleavage of 0.06.
G19A G45C gave a self-cleavage of 0.06.
In the case of G19A G45A, the self-cleavage is reported as 0.07.
Variant A17U G48C has a self-cleavage of 0.13.
Variant A17U G48A has a self-cleavage of 0.16.
Variant A17U G48U has a self-cleavage of 0.08.
Variant A17U C32G has a self-cleavage of 0.17.
A17U C32A gave a self-cleavage of 0.13.
With A17U C32U the self-cleavage was 0.25.
G19C G44U gave a self-cleavage of 0.07.
Work on G19C G44C yielded a self-cleavage of 0.14.
G19C G44A gave a self-cleavage of 0.07.
Work on A17G U43C yielded a self-cleavage of 0.72.
Work on A17G U43A yielded a self-cleavage of 0.81.
Work on A17G U43G yielded a self-cleavage of 0.51.
For A17U C14A, the self-cleavage was 0.18.
With A17U C14G the self-cleavage was 0.25.
In the case of A17U C14U, the self-cleavage is reported as 0.79.
With G19A G53C the self-cleavage was 0.09.
G19A G53A showed a self-cleavage of 0.18.
Variant G19A G53U has a self-cleavage of 0.13.
In the case of G19A U43C, the self-cleavage is reported as 0.12.
Variant G19A U43G has a self-cleavage of 0.12.
In the case of G19A U43A, the self-cleavage is reported as 0.23.
Variant A17U A46G has a self-cleavage of 0.09.
With A17U A46C the self-cleavage was 0.04.
A17U A46U showed a self-cleavage of 0.1.
Work on G19A G49U yielded a self-cleavage of 0.08.
Variant G19A G49C has a self-cleavage of 0.09.
G19A G49A showed a self-cleavage of 0.08.
For A17G C33G, the self-cleavage was 0.07.
Variant A17G C33A has a self-cleavage of 0.18.
